From ChEMBL document CHEMBL1156117, “Anti-trypanosomatid benzofuroxans and deoxygenated analogues: synthesis using polymer-supported triphenylphosphine, biological evaluation and mechanism of action studies” (Eur J Med Chem, 2009)
pIC50: −log10 of the molar value. Calls of active or inactive are those of the source. The rule behind the calls is not given here.

Key:
Leishmania braziliensis [1] = assay: Antileishmanial activity against Leishmania braziliensis MHOM/BR/00/LTB300 promastigotes assessed as parasite viability after 5 days by MTT assay; assay type: functional, organism-based; conditions: MHOM/BR/00/LTB300, 120 h
Summary of the method: (§1)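 Promastigotes (L. braziliensis, L. pifanoi) grown at 28 °C in axenic RPMI with 5% FBS. T. cruzi CL Brener epimastigotes grown in BHI-tryptose with 5% foetal serum. 24-well plates, 1 mL/well, seeded from exponential-phase culture. Compounds in DMSO, added at several concentrations (0.5–50.0) and kept 5 days. Then MTT 0.4 mg/mL for 3 h at 37 °C. Formazan dissolved in DMSO, OD595 read. Triplicate per concentration, six growth controls. Cytotoxicity % calculated against growth and medium blanks, IC50 derived.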

Trypanosoma cruzi [2] = assay: Inhibition of Trypanosoma cruzi Tulahuen 2 mitochondrial dehydrogenase at 20 uM after 120 mins by MTT assay relative to control
Summary of the method: (§2)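 10⁶ parasites/well (T. cruzi Tulahuen 2 or Y epimastigotes, or L. braziliensis LTB300 promastigotes) in 500 µL medium with 20 µM compound, at 28 °C for up to 240 min; untreated duplicate wells served as time-matched controls. MTT (5 mg/mL stock in PBS) added for 2 h, stopped with acidic isopropanol, A570 read. Activity expressed as % of untreated parasites.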

Leishmania braziliensis [3] = assay: Inhibition of Leishmania braziliensis MHOM/BR/00/LTB300 promastigotes mitochondrial dehydrogenase at 20 uM by MTT assay relative to control; conditions: TDE = time-dependent effect; summary of the method: as §2
Trypanosoma cruzi [4] = assay: Antitrypanosomal activity against Trypanosoma cruzi epimastigotes; assay type: functional, organism-based
Trypanosoma cruzi [5] = assay: Antitrypanosomal activity against Trypanosoma cruzi Tulahuen 2 epimastigotes assessed as parasite growth inhibition after 5 days; assay type: functional, organism-based
Summary of the method: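 Tulahuen 2 epimastigotes grown at 28 °C in BHI-tryptose with 5% foetal calf serum. Late-log cells seeded at 3×10⁶/mL in 24-well plates with compound from DMSO stock (final DMSO ≤0.8%; control 0.8% DMSO). A610 read at day 0 and day 5. Growth inhibition calculated from the corrected absorbance ratio to control; IC50 is the concentration giving 50% of the control ratio.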

J774 = assay: Cytotoxicity against mouse J774 macrophages after 48 hrs by MTT assay; assay type: cell-based
Summary of the method: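 Exposed to compounds (1.0–400.0) for 48 h, washed with PBS, then MTT 0.4 mg/mL for 3 h. Formazan dissolved in DMSO, OD595 read. Triplicate per concentration, six growth controls. % cytotoxicity calculated against blanks.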

[6] = Selectivity index, ratio of IC50 for mouse J774 macrophages to IC50 for Trypanosoma cruzi Tulahuen 2 epimastigotes
Leishmania pifanoi [7] = assay: Antileishmanial activity against Leishmania pifanoi MHOM/VE/57/LV135 promastigotes assessed as parasite viability after 5 days by MTT assay; assay type: functional, organism-based; conditions: MHOM/VE/57/LV135, 120 h; summary of the method: as §1
Trypanosoma cruzi [8] = assay: Antitrypanosomal activity against Trypanosoma cruzi CL Brener epimastigotes assessed as parasite viability after 5 days by MTT assay; assay type: functional, organism-based; conditions: 120 h; summary of the method: as §1
[9] = target: Cruzipain (Trypanosoma cruzi) (UniProt P25779); assay: Inhibition of Trypanosoma cruzi cruzipain at 25 uM
Chain of Cruzipain (Trypanosoma cruzi) (P25779 123-467 limits assumed): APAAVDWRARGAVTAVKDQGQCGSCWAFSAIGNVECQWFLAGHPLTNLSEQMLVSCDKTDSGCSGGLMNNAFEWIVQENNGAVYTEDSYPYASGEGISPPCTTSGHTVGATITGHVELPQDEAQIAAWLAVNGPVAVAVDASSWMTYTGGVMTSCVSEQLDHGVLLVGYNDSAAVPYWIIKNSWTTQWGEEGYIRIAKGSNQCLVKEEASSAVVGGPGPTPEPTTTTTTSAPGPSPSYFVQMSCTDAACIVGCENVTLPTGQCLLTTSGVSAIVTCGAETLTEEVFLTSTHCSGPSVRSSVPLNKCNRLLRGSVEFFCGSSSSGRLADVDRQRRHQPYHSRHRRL

[10] = target: Cruzipain (Trypanosoma cruzi) (UniProt P25779); assay: Inhibition of Trypanosoma cruzi cruzipain at 50 uM
[11] = target: Cruzipain (Trypanosoma cruzi) (UniProt P25779); assay: Inhibition of Trypanosoma cruzi cruzipain at 100 uM
Trypanosoma cruzi [12] = assay: Induction of free radical production Trypanosoma cruzi microsomal fraction at 1 mM using DMPO and FXN spin trapping by ESR spectroscopic analysis; assay type: functional; conditions: Microsome
Summary of the method: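 T. cruzi microsomal fraction at 4 mg protein/mL, in 20 mM phosphate buffer pH 7.4 with 1 mM NADPH, 1 mM EDTA and 100 mM DMPO or FXN spin trap. Compound added at 1 mM final, dissolved in spectroscopy-grade DMF. Radical adducts detected by ESR.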

Trypanosoma cruzi [13] = assay: Inhibition of Trypanosoma cruzi Y mitochondrial dehydrogenase at 20 uM after 120 mins by MTT assay relative to control; summary of the method: as §2
Leishmania pifanoi [14] = assay: Antileishmanial activity against Leishmania pifanoi MHOM/VE/57/LV135 promastigotes assessed as parasite viability at 5 uM after 5 days by MTT assay; assay type: functional; conditions: MHOM/VE/57/LV135, 120 h, read-out: GI
Summary of the method: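 L. pifanoi LV135 promastigotes grown at 28 °C in axenic RPMI with 5% FBS. Tested at a single concentration of 5.0 over 5 days. MTT 0.4 mg/mL for 3 h at 37 °C, formazan dissolved in DMSO, OD595 read. Percent growth inhibition reported versus untreated growth controls, with medium blanks subtracted.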

Leishmania braziliensis [15] = assay: Ratio of compound IC50 to Miltefosine IC50 for Leishmania braziliensis MHOM/BR/00/LTB300 promastigotes; assay type: functional
[16] = Trypanosoma cruzi, Tulahuen 2, 120 h

Compound | pIC50 (Trypanosoma cruzi [5]; [16]) | pIC50 (Trypanosoma cruzi [8]) | pIC50 (J774; Mus musculus, J774, 48 h) | Selectivity Index [6] | further results
C=CS(=O)(=O)Cc1ccc2no[n+]([O-])c2c1 |  |  |  |  | pIC50 (Leishmania braziliensis [1]): 4.77; inhibition (Trypanosoma cruzi [2]): 58.5%; Activity (Leishmania braziliensis [3]): tde; pIC50 (Trypanosoma cruzi [4]): 4.84
O=C(/C=C/c1ccc2nonc2c1)c1ccc(Cl)cc1 | < 4.00 |  | 3.60 | <2.5 | 
[O-][n+]1onc2ccc(/C=C/[S+]([O-])c3ccccc3)cc21 (stereo in doubt; 24) |  |  |  | >10 | pIC50 (J774; j774): < 3.40
[O-][n+]1onc2ccc(/C=C/Sc3ccccc3)cc21 |  |  |  |  | pIC50 (Leishmania braziliensis [1]): 5.82; pIC50 (Leishmania pifanoi [7]): 5.37; pIC50 (Trypanosoma cruzi [4]): 5.59
O=S(=O)(/C=C\c1ccc2no[n+]([O-])c2c1)c1ccc(F)cc1 | 5.57 | 5.54 |  |  | inhibition [9]: 0%; inhibition [10]: 0%; inhibition [11]: 0%; Activity (Trypanosoma cruzi [12]): Active
O=S(=O)(/C=C/c1ccc2no[n+]([O-])c2c1)c1ccc(F)cc1 | 5.12 | 5.20 |  |  | Activity (Trypanosoma cruzi [12]): Active
[O-][n+]1onc2ccc(/C=C\[S+]([O-])c3ccccc3)cc21 (stereo unspecified) |  |  | 4.85 | 20 | pIC50 (Leishmania braziliensis [1]): 5.34; inhibition (Trypanosoma cruzi [13]): 25%; Activity (Leishmania braziliensis [3]): tde; pIC50 (Trypanosoma cruzi [4]): 6.15
[O-][n+]1onc2ccc(/C=C/c3ccccc3)cc21 |  |  |  |  | pIC50 (Trypanosoma cruzi [4]): 4.97
CCCCCCCCCCCCCCCCOP(=O)([O-])OCC[N+](C)(C)C [MILTEFOSINE] |  |  |  |  | pIC50 (Leishmania braziliensis [1]): 5.05; inhibition of growth at 5 µM (Leishmania pifanoi [14]): 85.5%
[O-][n+]1onc2ccc(/C=C\Sc3ccc(Cl)cc3)cc21 | 5.38 | 5.55 |  |  | 
[O-][n+]1onc2ccc(/C=C\c3ccccc3)cc21 |  |  |  |  | pIC50 (Trypanosoma cruzi [4]): 5.15
Cc1ccc(S(=O)(=O)/C=C/c2ccc3no[n+]([O-])c3c2)cc1 | 5.37 | 5.02 | 5.10 | 1.1 | 
O=S(=O)(C=Cc1ccc2no[n+]([O-])c2c1)c1ccc(Cl)cc1 |  |  |  |  | inhibition (Trypanosoma cruzi [2]): 4%
O=S(=O)(/C=C\c1ccc2no[n+]([O-])c2c1)c1ccc(Cl)cc1 | 5.89 | 5.64 |  |  | 
O=C(/C=C/c1ccc2nonc2c1)c1ccccc1 | 4.01 |  | 3.99 | 1.1 | 
[O-][n+]1onc2ccc(/C=C/Sc3ccc(Cl)cc3)cc21 | 5.72 | 6.00 |  |  | pIC50 (Leishmania braziliensis [1]): 6.05; pIC50 (Leishmania pifanoi [7]): 5.34; Ratio IC50 (Leishmania braziliensis [15]): 10
O=S(=O)(/C=C/c1ccc2no[n+]([O-])c2c1)c1ccccc1 (stereo in doubt; 4E) [listing 1 of 2 here] |  |  |  |  | inhibition (Trypanosoma cruzi [13]): 25%; Activity (Leishmania braziliensis [3]): tde
COc1ccc(C(=O)/C=C/c2ccc3no[n+]([O-])c3c2)cc1 (stereo in doubt; 11) |  |  |  | 7.6 | pIC50 (Trypanosoma cruzi [5]): 5.39; pIC50 (J774; j774): 4.51; inhibition [11]: 13%

Compound | pIC50 (Trypanosoma cruzi [5]; [16]) | pIC50 (Trypanosoma cruzi [8]) | pIC50 (J774; Mus musculus, J774, 48 h) | Selectivity Index [6] | further results
[O-][n+]1onc2ccc(/C=C\Sc3ccc(F)cc3)cc21 | 4.92 | 5.23 |  |  | pIC50 (Leishmania braziliensis [1]): 5.77; pIC50 (Leishmania pifanoi [7]): 5.35; Activity (Trypanosoma cruzi [12]): Active
O=S(=O)(/C=C\c1ccc2no[n+]([O-])c2c1)c1ccccc1 |  |  | 4.96 | 10 | pIC50 (Leishmania braziliensis [1]): 4.97; pIC50 (Trypanosoma cruzi [4]): 5.96
[O-][n+]1onc2ccc(/C=C/Sc3ccc(F)cc3)cc21 | 5.30 | 5.26 | 4.46 | 7 | pIC50 (Leishmania braziliensis [1]): 5.37; pIC50 (Leishmania pifanoi [7]): 5.37; Activity (Trypanosoma cruzi [12]): Active
O=S(=O)(/C=C/c1ccc2no[n+]([O-])c2c1)c1ccccc1 (stereo in doubt; 25) |  |  |  | 3.1 | pIC50 (J774; j774): 4.11
O=C(/C=C/c1ccc2nonc2c1)c1ccc([N+](=O)[O-])cc1 | < 4.00 |  | 3.88 | <1.3 | 
O=S(=O)(/C=C/c1ccc2no[n+]([O-])c2c1)c1ccc(Cl)cc1 | 5.32 | 5.32 |  |  | 
[O-][n+]1onc2ccc(/C=C/[S+]([O-])c3ccccc3)cc21 (stereo in doubt; 3E) |  |  |  | 11.5 | pIC50 (Leishmania braziliensis [1]): 4.50; pIC50 (J774; j774): 4.52; pIC50 (Trypanosoma cruzi [4]): 5.59
[O-][n+]1onc2ccc(C=CSc3ccccc3)cc21 |  |  | 4.52 | 10 | inhibition (Trypanosoma cruzi [2]): 14.5%
O=C(/C=C/c1ccc2no[n+]([O-])c2c1)c1ccc(Cl)cc1 | 4.60 |  | 4.55 | 1.1 | 
Cc1ccc(S/C=C/c2ccc3no[n+]([O-])c3c2)cc1 | 5.72 | 5.33 |  |  | 
Cc1ccc(S/C=C\c2ccc3no[n+]([O-])c3c2)cc1 | 5.38 | 5.39 |  |  | 
Cc1ccc(S(=O)(=O)/C=C\c2ccc3no[n+]([O-])c3c2)cc1 | 5.44 | 5.29 |  |  | 
[O-][n+]1onc2ccc(/C=C\Sc3ccccc3)cc21 |  |  |  |  | pIC50 (Leishmania braziliensis [1]): 6.05; pIC50 (Leishmania pifanoi [7]): 5.35; inhibition [9]: 11%; inhibition [10]: 22%; inhibition [11]: 30%; Ratio IC50 (Leishmania braziliensis [15]): 10; pIC50 (Trypanosoma cruzi [4]): 5.42
O=S(=O)(/C=C/c1ccc2no[n+]([O-])c2c1)c1ccccc1 (stereo in doubt; 4E) [listing 2 of 2 here] |  |  |  | 10 | pIC50 (Leishmania braziliensis [1]): 4.67; pIC50 (J774; j774): 4.80; pIC50 (Trypanosoma cruzi [4]): 5.80
O=C(/C=C/c1ccc2no[n+]([O-])c2c1)c1ccc([N+](=O)[O-])cc1 | 5.62 |  | 4.49 | 13.3 | 
O=S(=O)(C=Cc1ccc2no[n+]([O-])c2c1)c1ccc(F)cc1 |  |  |  |  | inhibition (Trypanosoma cruzi [2]): 17.6%
O=C(/C=C/c1ccc2no[n+]([O-])c2c1)c1ccccc1 | 5.30 |  | 4.33 | 9.4 | inhibition [9]: 0%; inhibition [10]: 0%; inhibition [11]: 0%; inhibition (Trypanosoma cruzi [2]): 21.8%

Now from value to compound, other results behind:

pIC50 (Trypanosoma cruzi [5]; [16]) | pIC50 (Trypanosoma cruzi [8]) | Compound | pIC50 (J774; Mus musculus, J774, 48 h) | Selectivity Index [6] | further results
5.57 | 5.33 | [O-][n+]1onc2ccc(/C=C\[S+]([O-])c3ccc(Cl)cc3)cc21 (stereo unspecified) | 5.00 | 6.3 | 
5.80 | 5.49 | [O-][n+]1onc2ccc(/C=C\[S+]([O-])c3ccc(F)cc3)cc21 (stereo unspecified) |  |  | 
5.17 | 5.08 | Cc1ccc([S+]([O-])/C=C\c2ccc3no[n+]([O-])c3c2)cc1 (stereo unspecified) |  |  | 
5.34 | 5.22 | Cc1ccc([S+]([O-])/C=C/c2ccc3no[n+]([O-])c3c2)cc1 (stereo unspecified) |  |  | 
5.26 | 5.17 | [O-][n+]1onc2ccc(/C=C/[S+]([O-])c3ccc(Cl)cc3)cc21 (stereo unspecified) | 4.74 | 4 | 
5.35 | 5.21 | [O-][n+]1onc2ccc(/C=C/[S+]([O-])c3ccc(F)cc3)cc21 (stereo unspecified) |  |  | 
